Assay results from ChEMBL document CHEMBL1156200, “Removal of sphingosine 1-phosphate receptor-3 (S1P(3)) agonism is essential, but inadequate to obtain immunomodulating 2-aminopropane-1,3-diol S1P(1) agonists with reduced effect on heart rate” (J Med Chem, 2010).

Legend:
[1] = biological target: Sphingosine 1-phosphate receptor 3 (Homo sapiens, UniProt Q99500); assay: Agonist activity at human S1P3 receptor expressed in CHO cells assessed as intracellular calcium mobilization; type: functional, cell-based
Sphingosine 1-phosphate receptor 3, sequence (Q99500 whole entry): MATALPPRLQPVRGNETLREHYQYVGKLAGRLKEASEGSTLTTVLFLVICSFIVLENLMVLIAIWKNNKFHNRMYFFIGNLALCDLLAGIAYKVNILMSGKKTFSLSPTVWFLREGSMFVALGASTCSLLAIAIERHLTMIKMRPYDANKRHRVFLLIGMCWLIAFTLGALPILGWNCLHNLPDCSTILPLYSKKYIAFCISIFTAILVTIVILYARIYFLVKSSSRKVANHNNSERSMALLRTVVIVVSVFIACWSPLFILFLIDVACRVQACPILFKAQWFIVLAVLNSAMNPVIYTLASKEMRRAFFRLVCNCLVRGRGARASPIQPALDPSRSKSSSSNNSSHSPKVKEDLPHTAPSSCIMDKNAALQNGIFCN

[2] = biological target: Sphingosine 1-phosphate receptor 1 (Homo sapiens, UniProt P21453); assay: Agonist activity at human S1P1 receptor expressed in human Chem1 cells assessed as intracellular calcium mobilization; type: functional, cell-based
Sphingosine 1-phosphate receptor 1, sequence (P21453 whole entry): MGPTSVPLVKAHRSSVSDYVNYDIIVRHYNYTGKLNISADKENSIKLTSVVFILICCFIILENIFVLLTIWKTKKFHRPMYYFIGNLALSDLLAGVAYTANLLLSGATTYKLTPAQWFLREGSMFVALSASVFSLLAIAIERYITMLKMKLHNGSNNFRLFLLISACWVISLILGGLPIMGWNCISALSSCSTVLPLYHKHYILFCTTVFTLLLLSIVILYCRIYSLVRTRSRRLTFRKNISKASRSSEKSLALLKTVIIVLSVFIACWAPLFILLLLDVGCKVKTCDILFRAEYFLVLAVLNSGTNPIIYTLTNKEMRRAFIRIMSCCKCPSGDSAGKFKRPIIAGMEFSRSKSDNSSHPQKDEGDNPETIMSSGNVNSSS

Rattus norvegicus = assay: Toxicity in iv dosed Sprague-Dawley rat assessed as reduction in heart rate; type: organism-based; conditions: in vivo
Outline: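 Male Sprague-Dawley rats anesthetized with ip pentobarbital sodium (50 mg/kg); phosphate form injected iv over about 30 s at 0.03 to 3 mg/kg. Heart rate counted from R waves of lead II ECG before dosing and 1, 2, 3, 4, 5, 10 and 15 min after. ID50 is the dose lowering heart rate by 50% versus vehicle control; 3-6 animals per compound.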

Mus musculus = assay: Immunomodulatory activity in ip dosed BALB/c mouse assessed as reduction in lymphocyte using FITC-conjugated hamster antimouse CD3e antibody by flow cytometry; type: functional
Outline: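 Male BALB/c mice given the alcohol form intraperitoneally; peripheral blood taken from posterior vena cava 24 h later, hemolyzed and fixed. CD3+ T and CD45R+ (B220) B cells counted by two-colour flow cytometry. ED50 is the dose lowering lymphocyte count by 50% versus vehicle-treated controls; 5 animals per compound.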

Compound	EC50 [1]	EC50 [2]	ID50 (Rattus norvegicus)	ED50 (Mus musculus)
NC(CO)(CCc1ccc(-c2ccc(Sc3ccccc3)cc2F)cc1)COP(=O)(O)O (configuration not stated)	> 1000 nM	3.6 nM		
CCCCCc1ccc(-c2ccc(CCC(N)(CO)COP(=O)(O)O)cc2)c(F)c1 (configuration not stated)	> 1000 nM	1.1 nM		
NC(CO)(CCc1ccc(-c2ccc(Oc3ccccc3)cc2)cc1Cl)COP(=O)(O)O (configuration not stated)	> 1000 nM	4.7 nM	0.087 mg/kg	
NC(CO)(CCc1ccc(-c2ccc(SCc3ccccc3)cc2F)cc1)COP(=O)(O)O (configuration not stated)	4.9 nM	0.84 nM	0.008 mg/kg	
CCc1ccc(Sc2ccc(-c3ccc(CCC(N)(CO)CO)cc3)c(F)c2)cc1				0.04 mg/kg
NC(CO)(CCc1ccc(-c2ccc(OCc3ccccc3)cc2F)cc1)COP(=O)(O)O (configuration not stated)	4.1 nM	1.1 nM	0.014 mg/kg	
NC(CO)(CCc1ccc(-c2ccc(Oc3ccccc3)cc2)cc1)COP(=O)(O)O (configuration not stated)	> 1000 nM	21 nM	0.14 mg/kg	
CCCCOc1ccc(-c2ccc(CCC(N)(CO)COP(=O)(O)O)cc2)cc1Cl (configuration not stated)	> 1000 nM	3.1 nM		
NC(CO)(CCc1ccc(-c2ccc(OCc3ccccc3)cc2)cc1Cl)COP(=O)(O)O (configuration not stated)	13 nM	1.6 nM	0.017 mg/kg	
CCCCOc1ccc(-c2ccc(CCC(N)(CO)COP(=O)(O)O)cc2)cc1F (configuration not stated)	> 1000 nM	1.3 nM		
Cc1ccc(Oc2ccc(-c3ccc(CCC(N)(CO)COP(=O)(O)O)cc3)c(F)c2)cc1 (configuration not stated)	83 nM	1.8 nM	0.016 mg/kg	
NC(CO)(CO)CCc1ccc(-c2ccc(SCc3ccccc3)cc2)cc1Cl				0.08 mg/kg
NC(CO)(CO)CCc1ccc(-c2ccc(OCc3ccccc3)cc2)cc1Cl				0.13 mg/kg
NC(CO)(CO)CCc1ccc(-c2ccc(Sc3ccccc3)cc2F)cc1				0.42 mg/kg
CCCCOc1ccc(-c2ccc(CCC(N)(CO)COP(=O)(O)O)cc2)c(F)c1.F (configuration not stated)	51 nM	0.53 nM	0.009 mg/kg	
CCCCOc1cc(F)c(-c2ccc(CCC(N)(CO)COP(=O)(O)O)cc2)cc1F (configuration not stated)	> 1000 nM	1.2 nM		
CCCCOc1ccc(-c2ccc(CCC(N)(CO)CO)cc2)cc1Cl				1.3 mg/kg
NC(CO)(CO)CCc1ccc(-c2ccc(SCc3ccccc3)cc2F)cc1				0.04 mg/kg
NC(CO)(CO)CCc1ccc(-c2ccc(Oc3ccccc3)cc2)cc1Cl				0.16 mg/kg
Cc1cccc(Sc2ccc(-c3ccc(CCC(N)(CO)COP(=O)(O)O)cc3)c(F)c2)c1 (configuration not stated)	> 1000 nM	2 nM	0.063 mg/kg	
CCCCOc1ccc(-c2ccc(CCC(N)(CO)CO)c(Cl)c2)cc1				0.08 mg/kg
CCCCCCCCc1ccc(CCC(N)(CO)COP(=O)(O)O)cc1 (configuration not stated)			0.012 mg/kg	
CCCCCc1ccc(-c2ccc(CCC(N)(CO)COP(=O)(O)O)c(Cl)c2)cc1 (configuration not stated)	> 1000 nM	0.64 nM		
CCCCOc1ccc(-c2ccc(CCC(N)(CO)COP(=O)(O)O)c(Cl)c2)cc1 (configuration not stated)	> 1000 nM	0.62 nM	0.013 mg/kg	

Compound	EC50 [1]	EC50 [2]	ID50 (Rattus norvegicus)	ED50 (Mus musculus)
CCCCOc1ccc(-c2ccc(CCC(N)(CO)CO)cc2)cc1F				0.21 mg/kg
CCCCOc1ccc(-c2ccc(CCC(N)(CO)CO)cc2)cc1				0.22 mg/kg
Cc1ccc(Sc2ccc(-c3ccc(CCC(N)(CO)CO)c(Cl)c3)c(F)c2)cc1				0.04 mg/kg
CC(C)c1ccc(Sc2ccc(-c3ccc(CCC(N)(CO)CO)cc3)c(F)c2)cc1				0.15 mg/kg
NC(CO)(CO)CCc1ccc(-c2ccc(Sc3ccc(Cl)cc3)cc2F)cc1				0.18 mg/kg
CCCCOc1cc(F)c(-c2ccc(CCC(N)(CO)CO)cc2)cc1F				0.15 mg/kg
CCCCOc1ccc(-c2ccc(CCC(N)(CO)CO)cc2)c(C)c1				3.4 mg/kg
CCCCCc1ccc(-c2ccc(CCC(N)(CO)CO)cc2)c(F)c1				0.1 mg/kg
COc1cccc(Sc2ccc(-c3ccc(CCC(N)(CO)CO)cc3)c(F)c2)c1				0.11 mg/kg
Cc1ccc(Oc2ccc(-c3ccc(CCC(N)(CO)CO)cc3)c(F)c2)cc1				0.04 mg/kg
Cc1cccc(Sc2ccc(-c3ccc(CCC(N)(CO)CO)cc3)c(F)c2)c1				0.13 mg/kg
NC(CO)(CO)CCc1ccc(-c2ccc(OCc3ccccc3)cc2F)cc1				0.01 mg/kg
Cc1ccc(Sc2ccc(-c3ccc(CCC(N)(CO)COP(=O)(O)O)c(Cl)c3)c(F)c2)cc1 (configuration not stated)	> 1000 nM	4.2 nM	0.016 mg/kg	
CCCCCc1ccc(-c2ccc(CCC(N)(CO)CO)c(Cl)c2)cc1				0.11 mg/kg
NC(CO)(CO)CCc1ccc(-c2ccc(Sc3cccc(F)c3)cc2F)cc1				0.16 mg/kg
NC(CO)(CO)CCc1ccc(-c2ccc(Sc3ccc(C(F)(F)F)cc3)cc2F)cc1				0.34 mg/kg
COc1ccc(Sc2ccc(-c3ccc(CCC(N)(CO)CO)cc3)c(F)c2)cc1				0.28 mg/kg
Cc1ccc(Sc2ccc(-c3ccc(CCC(N)(CO)CO)cc3)c(F)c2)cc1				0.05 mg/kg
NC(CO)(CO)CCc1ccc(-c2ccc(Oc3ccccc3)cc2)cc1				0.25 mg/kg
CCCCCCCCc1ccc(CCC(N)(CO)CO)cc1 [FINGOLIMOD]				0.02 mg/kg
CCCCOc1ccc(-c2ccc(CCC(N)(CO)COP(=O)(O)O)cc2)cc1 (configuration not stated)	> 1000 nM	0.81 nM	0.008 mg/kg	
NC(CO)(CO)CCc1ccc(-c2ccc(Sc3ccc(F)cc3)cc2F)cc1				0.07 mg/kg
Cc1ccc(Sc2ccc(-c3ccc(CCC(N)(CO)COP(=O)(O)O)cc3)c(F)c2)cc1 (configuration not stated)	> 1000 nM	3 nM		
CCCCOc1ccc(-c2ccc(CCC(N)(CO)CO)cc2)c(F)c1				0.06 mg/kg
